Laboratory results published in ChEMBL document CHEMBL1124931, “Fluoro carbocyclic nucleosides: synthesis and antiviral activity of 2'- and 6'-fluoro carbocyclic pyrimidine nucleosides including carbocyclic 1-(2-deoxy-2-fluoro-beta-D-arabinofuranosyl)-5-methyluracil and carbocyclic 1-(2-deoxy-2-fluoro-beta-D-arabinofuranosyl)-5-iodouracil” (1990).
Values after ≈ are worked out from the molar mass of the structure shown.

Columns and labels:
Vero [1] = experiment: Cytotoxic effect on Vero cells was determined in mock infected cell monolayers incubated with the compound for 48 hr at 37 degree celsius.; format: functional, Chlorocebus sabaeus
In short: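 Mock-infected confluent Vero monolayers exposed to compound for 48 h at 37 °C. Examined microscopically, with gross changes in cell staining, number or morphology scored. The cytotoxic dose is the level affecting 50% of the monolayer.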

Vero [2] = experiment: Antiherpes activity was measured in a plaque reduction assay in Vero cells, against HSV-1 strain KOS.; format: functional; conditions: Chlorocebus sabaeus, read-out: ID50 (the source's name)
In short: (§1)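 Confluent Vero monolayers infected with 30–40 PFU of HSV-1 (KOS) or HSV-2 (186). After 1 h adsorption at 37 °C, overlaid with maintenance medium containing 0.75% carboxymethylcellulose plus a range of compound concentrations. Incubated 2 further days at 37 °C, then fixed and stained and plaques counted. ID50 is the concentration giving 50% inhibition of plaque formation.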

Vero [3] = experiment: Antiherpes activity was measured in a plaque reduction assay in Vero cells, against HSV-2 strain 186.; format: functional; conditions: Chlorocebus sabaeus, read-out: ID50 (the source's name); in short: as §1

| Structure (SMILES) | Cytotoxicity (Vero [1]) [µg/mL] | IC50 (Vero [2]) [µg/mL] | IC50 (Vero [3]) [µg/mL] |
| --- | --- | --- | --- |
| O=c1[nH]c(=O)n([C@H]2C[C@H](O)[C@@H](CO)[C@@H]2F)cc1I | > 300 | > 300 | > 300 |
| Nc1ccn([C@@H]2C[C@H](CO)[C@@H](O)[C@H]2F)c(=O)n1 | > 300 | 18 (≈ 74 µM) | 44 (≈ 181 µM) |
| O=c1[nH]c(=O)n([C@H]2C[C@H](O)[C@@H](CO)[C@H]2F)cc1I | > 300 | > 300 | > 300 |
| Nc1ccn([C@@H]2C[C@H](CO)[C@@H](O)[C@@H]2F)c(=O)n1 | > 100 | 13 (≈ 53.4 µM) | 82 (≈ 337 µM) |
| O=c1[nH]c(=O)n([C@@H]2C[C@H](CO)[C@@H](O)C2)cc1I | 300 | 0.07 (≈ 0.199 µM) | 97 (≈ 275 µM) |
| Cc1cn(C2CC(CO)C(O)C2F)c(=O)[nH]c1=O (stereo not drawn) | > 100 | > 100 | > 100 |
| O=c1[nH]c(=O)n(C2CC(CO)C(O)C2F)cc1I (stereo not drawn) | > 100 | 11 (≈ 29.7 µM) | > 100 |
| Cc1cn(C2CC(CO)C(O)C2(F)F)c(=O)[nH]c1=O (stereo not drawn) | > 100 | > 100 | > 100 |
| O=c1ccn(C2CC(O)C(CO)C2F)c(=O)[nH]1 (stereo not drawn) | > 300 | > 300 | > 300 |
| Cc1cn([C@@H]2O[C@H](CO)[C@@H](O)[C@@H]2F)c(=O)[nH]c1=O [5-METHYL-2'-FLUOROARAURACIL] | > 30 | 0.05 (≈ 0.192 µM) | 0.05 (≈ 0.192 µM) |
| O=c1[nH]c(=O)n([C@H]2C[C@H](O)[C@@H](CO)O2)cc1I [IDOXURIDINE] | > 30 | 0.1 (≈ 0.282 µM) | 0.9 (≈ 2.54 µM) |
